# Data taken from PMC9065685 (Bioorganic Chemistry, 2022).
# Values joined by “and” are separate entries in the source; they are usually repeats but may differ in a detail not shown here. Identical values can stand only once.
# Tests used:
# Salmonella typhi = experiment: Disc diffusion antibacterial susceptibility test; assay type: cell-based; conditions: mean ± SD, triplicate, NI = No inhibition
# Outline: (§1)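 Bacteria came from a university microbiology laboratory stock. Colonies were suspended in sterile 0.85% saline and matched to McFarland 0.5, then swabbed evenly onto Mueller-Hinton agar. 6 mm filter-paper discs carrying test compound were laid on the agar. Plates were incubated 18 h at 37 °C and inhibition zone diameters measured in mm. Three repeats, reported as mean ± SD.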
# Bacillus subtilis = experiment: Disc diffusion antibacterial susceptibility test; assay type: cell-based; conditions: 18 h at 37 °C, mean ± SD, triplicate, NI = No inhibition
# Outline: as §1
# Pseudomonas aeruginosa = experiment: Disc diffusion antibacterial susceptibility test; assay type: cell-based; conditions: mean ± SD, triplicate, NI = No inhibition
# Outline: as §1
# Escherichia coli = experiment: Disc diffusion antibacterial susceptibility test; assay type: cell-based; conditions: mean ± SD, triplicate, NI = No inhibition
# Outline: as §1
# Aspergillus flavus = experiment: Mycelial growth inhibition; assay type: cell-based; conditions: 5 days incubation, mean ± SD, triplicate, NI = No inhibition
# Aspergillus niger = experiment: Mycelial growth inhibition; assay type: cell-based; conditions: 5 days incubation, mean ± SD, triplicate, NI = No inhibition
# [1] = test system: tested strains (pathogenic bacteria); experiment: MIC and MBC by micro-broth dilution, over the tested strains; assay type: cell-based; conditions: for MBC: read-out: MBC values against the tested organisms; for MIC: read-out: MIC values against the tested strains
# Outline: (§2)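 Broth microdilution in Mueller-Hinton broth, using a two-fold test compound series over 0.125 to 128 µg/mL. Wells received 5 µL of inoculum at 10⁴–10⁵ CFU/mL, diluted from a 0.5 McFarland suspension. Each plate had growth (no compound) and sterility controls. After 24 h at 37 °C, 0.5% (w/v) triphenyl tetrazolium chloride was added for a further 24 h at 37 °C. Red colour indicated growth, and MIC/MBC were read visually.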
# brine shrimps nauplii = experiment: Brine shrimp lethality assay; assay type: in vivo; conditions: brine shrimp lethality bioassay, 24 h and 48 h
# Outline: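 Test compound was dissolved in DMSO and made up to 5 ml with NaCl solution at four concentrations. Ten nauplii per vial, each concentration run three times; control vial held 10 nauplii in 5 ml seawater. Vials stood at room temperature for 24 h and 48 h. Survivors were counted under a magnifying glass, and average % mortality was calculated per concentration.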
# B. subtilis = experiment: MIC and MBC by micro-broth dilution; assay type: cell-based; conditions: Bacillus subtilis
# Outline: as §2
Compound,"Diameter of inhibition zone, S. typhi (-ve) (Salmonella typhi)","Diameter of inhibition zone, B. subtilis (+ve) (Bacillus subtilis)","Diameter of inhibition zone, P. aeruginosa (-ve) (Pseudomonas aeruginosa)","Diameter of inhibition zone, E. coli (-ve) (Escherichia coli)","% inhibition of fungal mycelial growth in mm (20 μg/μL), Aspergillus. flavus (Aspergillus flavus)","% inhibition of fungal mycelial growth in mm (20 μg/μL), Aspergillus niger (Aspergillus niger)",MBC [1],MIC [1],% death of brine shrimp (level of toxicity) (brine shrimps nauplii),MIC (B. subtilis)
"CC[C@H]1OC(=O)[C@H](C)[C@@H](O[C@H]2C[C@@](C)(OC)[C@@H](O)[C@H](C)O2)[C@H](C)[C@@H](O[C@@H]2O[C@H](C)C[C@H](N(C)C)[C@H]2O)[C@](C)(O)C[C@@H](C)CN(C)[C@H](C)[C@@H](O)[C@]1(C)O [Azithromycin, reference compound]",**18 ± 0.2 mm,18.5 ± 0.3 mm,**18.5 ± 0.3 mm,**17.25 ± 0.1 mm,–,–,–,–,–,–
"C[C@@H]1[C@H](O)[C@@H](C)/C=C/C=C/CC/C=C/C=C/C=C/C=C/C(O[C@H]2O[C@H](C)[C@@H](O)[C@H](N)[C@@H]2O)CC2O[C@](O)(CC(O)C(O)CCC(O)CC(O)CC(O)CC(=O)O[C@H]1C)CC(O)C2C(=O)O (some centres unmarked) [Nystatin, reference compound]",–,–,–,–,**64.1 ± 1.0%,**65.4 ± 1.0%,–,–,–,–
"CCCCCCCCCCCC(=O)OC[C@H]1O[C@@H](n2cc(C)c(=O)[nH]c2=O)C[C@@H]1O [analog 2, 5́-O-(Lauroyl)thymidine]",*14.50 ± 0.3 mm,–,*12.75 ± 0.1 mm,*13.00 ± 0.1 mm,*82.76 ± 1.0%,*60.16 ± 1.2%,8 to 16 µg/mL,0.125 to 8 µg/mL,36.25%,0.125 µg/mL
"CCCCCCCCCCCC(=O)OC[C@H]1O[C@@H](n2cc(C)c(=O)[nH]c2=O)C[C@@H]1OC(=O)c1ccc(C(C)(C)C)cc1 [analog 3, 3́-O-(4-t-Butylbenzoyl)-5́-O-(lauroyl)thymidine]",9.75 ± 0.2 mm,13.25 mm and 13.25 ± 0.2 mm,*11.75 ± 0.4 mm,–,*72.95 ± 1.0%,*65.25 ± 1.1%,8 to 16 µg/mL,0.125 to 8 µg/mL,–,–
"CCCCCCCCCCCCCC(=O)O[C@H]1C[C@H](n2cc(C)c(=O)[nH]c2=O)O[C@@H]1COC(=O)CCCCCCCCCCC [analog 4, 5́-O-Lauroyl-3́-O-(myristoyl)thymidine]",–,12.75 mm and 12.75 ± 0.1 mm,–,*12.5 ± 0.2 mm,–,–,–,–,–,–
"CCCCCCCCCCCCCCCC(=O)O[C@H]1C[C@H](n2cc(C)c(=O)[nH]c2=O)O[C@@H]1COC(=O)CCCCCCCCCCC [analog 5, 5′-O-Lauroyl-3′-O-(palmitoyl)thymidine]",*15.25 ± 0.2 mm,14.50 mm and 14.5 ± 0.1 mm,8.50 ± 0.2 mm,9.00 ± 0.2 mm,*81.55 ± 1.0%,57.62 ± 1.1%,–,–,–,–
"CCCCCCCCCCCC(=O)OC[C@H]1O[C@@H](n2cc(C)c(=O)[nH]c2=O)C[C@@H]1OC(=O)c1ccc(Br)cc1 [analog 6, 3́-O-(4-Bromobenzoyl)-5́-O-(lauroyl)thymidine]",9.5 ± 0.1 mm,–,–,–,–,–,–,–,38.75%,–
